Reference: ChEMBL document CHEMBL1121685, “Development of new mitomycin C and porfiromycin analogues” (J Med Chem, 1981)

Assays:
[1] = tested on: Mus musculus; test: Effect of compound on total white blood cell count in BDG1 male mice, after intraperitoneal administration at a dose of 3.77 mg/kg on day 5; assay type: functional
Procedure, shortened: (§1)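 Single ip dose given on day 0 to BDG1 male mice over a descending dose series. Total white blood cell count is expressed as % change from untreated control on days 3, 5 and 7. Significance is flagged at p ≤ 0.05 and p ≤ 0.01.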

[2] = tested on: Mus musculus; test: Effect of compound on total white blood cell count in BDG1 male mice, after intraperitoneal administration at a dose of 6.7 mg/kg on day 3; assay type: functional
Procedure, shortened: (§2)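 Single ip dose given on day 0 to BDG₁ male mice. Total white blood cell count measured on days 3, 5 and 7, expressed as % change from control. Highest dose was at the LD₅₀, or at twice the optimal dose where so footnoted. Significance reported at p ≤ 0.05 and p ≤ 0.01. D marks death of one or more mice.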

[3] = tested on: Mus musculus; test: Effect of compound on total white blood cell count in BDG1 male mice, after intraperitoneal administration at a dose of 3.77 mg/kg on day 7; assay type: functional; procedure, shortened: as §1
[4] = tested on: Mus musculus; test: Effect of compound on total white blood cell count in BDG1 male mice, after intraperitoneal administration at a dose of 5.03 mg/kg on day 7; assay type: functional; procedure, shortened: as §2
[5] = tested on: Mus musculus; test: Effect of compound on total white blood cell count in BDG1 male mice, after intraperitoneal administration at a dose of 6.7 mg/kg on day 5; assay type: functional; procedure, shortened: as §2
[6] = tested on: Mus musculus; test: Effect of compound on total white blood cell count in BDG1 male mice, after intraperitoneal administration at a dose of 2.83 mg/kg on day 5; assay type: functional; procedure, shortened: as §1
[7] = tested on: Mus musculus; test: Effect of compound on total white blood cell count in BDG1 male mice, after intraperitoneal administration at a dose of 3.77 mg/kg on day 3; assay type: functional; procedure, shortened: as §1
[8] = Therapeutic ratio is expressed as ratio of optimal dose and minimum effective dose; assay type: ADME; conditions: mouse; read-out: TR
Procedure, shortened: (§3)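 10⁶ P-388 ascites cells implanted ip in CDF₁ female mice. Six mice per dose, 10 saline-injected controls, and a concurrent mitomycin C reference group. %T/C = median survival time of treated/control × 100. MED is the lowest dose giving %T/C > 125. Therapeutic ratio = optimal dose/MED.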

[9] = tested on: Mus musculus; test: Effect of compound on total white blood cell count in BDG1 male mice, after intraperitoneal administration of a compound of 2.83 mg/kg on day 3; assay type: functional
[10] = tested on: Mus musculus; test: Antitumor activity against P-388 murine leukemia cells in CDF1 female mice after intraperitoneal administration at the specified optimal dose of 3.2 mg/kg; assay type: functional
[11] = tested on: Mus musculus; test: Effect of compound on total white blood cell count in BDG1 male mice, after intraperitoneal administration at a dose of 5.03 mg/kg on day 5; assay type: functional; procedure, shortened: as §2
[12] = tested on: Mus musculus; test: Effect of compound on total white blood cell count in BDG1 male mice, after intraperitoneal administration at a dose of 5.03 mg/kg on day 3; assay type: functional; procedure, shortened: as §2
[13] = tested on: Mus musculus; test: Effect of compound on total white blood cell count in BDG1 male mice, after intraperitoneal administration at a dose of 6.7 mg/kg on day 7; assay type: functional; procedure, shortened: as §2
[14] = tested on: Mus musculus; test: Effect of compound on total white blood cell count in BDG1 male mice, after intraperitoneal administration at a dose of 2.83 mg/kg on day 7; assay type: functional; procedure, shortened: as §1
[15] = tested on: Mus musculus; test: Minimum effective dose that show activity against P-388 murine leukemia cells in CDF1 female mice, after intraperitoneal administration (optimal dose is 3.2 mg/kg); assay type: functional; conditions: P388, ip, read-out: MED; procedure, shortened: as §3
[16] = tested on: Mus musculus; test: Effect of compound on total white blood cell count in BDG1 male mice, after intraperitoneal administration at a dose of 2.25 mg/kg on day 3; assay type: functional; procedure, shortened: as §1
[17] = species: Mus musculus; test: Half-wave potential produced by the compound at their optimal dose; assay type: functional; parameters: unit not given here
[18] = tested on: Mus musculus; test: Effect of compound on total white blood cell count in BDG1 male mice, after intraperitoneal administration at a dose of 2.25 mg/kg on day 7; assay type: functional; procedure, shortened: as §1
[19] = tested on: Mus musculus; test: Effect of compound on total white blood cell count in BDG1 male mice, after intraperitoneal administration at a dose of 1.27 mg/kg on day 7; assay type: functional
Procedure, shortened: (§4)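 BDG₁ male mice received a single ip dose on day 0. The dose series topped out at the LD₅₀ level, or at twice the optimal dose for some agents. Total white blood cell count was taken on days 3, 5 and 7 and expressed as % change from untreated controls. Significance was set at p ≤ 0.05 or p ≤ 0.01.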

[20] = tested on: Mus musculus; test: Effect of compound on total white blood cell count in BDG1 male mice, after intraperitoneal administration at a dose of 1.69 mg/kg on day 7; assay type: functional; procedure, shortened: as §4
[21] = species: Mus musculus; test: Degree of leukopenia produced by compound is assessed form Percent change in white cells on day 3; assay type: functional; procedure, shortened: as §4
[22] = tested on: Mus musculus; test: Effect of compound on total white blood cell count in BDG1 male mice, after intraperitoneal administration at a dose of 3 mg/kg on day 3; assay type: functional; procedure, shortened: as §1
[23] = tested on: Mus musculus; test: Effect of compound on total white blood cell count in BDG1 male mice, after intraperitoneal administration at a dose of 1.27 mg/kg on day 5; assay type: functional; procedure, shortened: as §4
[24] = tested on: Mus musculus; test: Effect of compound on total white blood cell count in BDG1 male mice, after intraperitoneal administration at a dose of 1.27 mg/kg on day 3; assay type: functional; procedure, shortened: as §4
[25] = tested on: Mus musculus; test: Effect of compound on total white blood cell count in BDG1 male mice, after intraperitoneal administration at a dose of 3 mg/kg on day 5; assay type: functional; procedure, shortened: as §1
[26] = tested on: Mus musculus; test: Effect of compound on total white blood cell count in BDG1 male mice, after intraperitoneal administration at a dose of 1.69 mg/kg on day 3; assay type: functional; procedure, shortened: as §4
[27] = tested on: Mus musculus; test: Effect of compound on total white blood cell count in BDG1 male mice, after intraperitoneal administration at a dose of 3 mg/kg on day 7; assay type: functional; procedure, shortened: as §1
[28] = tested on: Mus musculus; test: Effect of compound on total white blood cell count in BDG1 male mice, after intraperitoneal administration at a dose of 1.69 mg/kg on day 5; assay type: functional; procedure, shortened: as §4
[29] = tested on: Mus musculus; test: Effect of compound on total white blood cell count in BDG1 male mice, after intraperitoneal administration at a dose of 2.25 mg/kg on day 5; assay type: functional; procedure, shortened: as §1

Which results are given for `COC12[C@@H](COC(N)=O)C3=C(C(=O)C(C)=C(N4CC4C)C3=O)N1C[C@@H]1[C@H]2N1C` (some centres not stated)?
Change [1]: -25%; Change [2]: -28%; Change [3]: -11%; Change [4]: -4%; Change [5]: -49%; Change [6]: -21%; Change [7]: -30%; selectivity ratio [8]: 8; Change [9]: -31%; T/C [10]: 163%; Change [11]: -44%; Change [12]: -31%; Change [13]: -37%; Change [14]: 2%; minimal effective dose [15]: 0.4 mg/kg

Which Change [16] does the source give for `COC12[C@@H]3N[C@@H]3CN1C1=C(C(=O)C(N3CC3C)=C(C)C1=O)[C@@H]2COC(N)=O` (some centres not stated) here?
The Change was -36%.

And the E1/2 [17]?
The E1/2 was -0.32.

What about the Change [18] of the same compound?
The Change was -6%.

And the Change [19]?
Its Change is 18%.

What about the Change [20] of the same compound?
The Change was 3%.

And the selectivity ratio [8]?
Its selectivity ratio is 32.

What about the Change [21] of the same compound?
Its Change is -24%.

What about the Change [22] of the same compound?
The Change was -37%.

What about the T/C [10] of the same compound?
The T/C was 233%.

And the Change [23]?
Its Change is -5%.

And the Change [24]?
Its Change is -16%.

And the Change [25]?
The Change was -39%.

What about the Change [26] of the same compound?
Its Change is -24%.

And the Change [27]?
Its Change is -12%.

What about the Change [28] of the same compound?
The Change was -5%.

And the Change [29]?
The Change was -32%.

And the minimal effective dose [15]?
Its minimal effective dose is 0.1 mg/kg.
